Results taken from ChEMBL document CHEMBL3588757, “Structure-based design, synthesis and biological testing of piperazine-linked bis-epipodophyllotoxin etoposide analogs” (Bioorg Med Chem, 2015).

Tests used:
Assay type in all cases: functional
[1] = tested on: HCT-15; experiment: Cytotoxicity against human HCT15 cells assessed as cell growth at 50 uM by SRB assay; conditions: read-out: Activity
Outline: (§1)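 Measured in the NCI-60 human tumour cell line panel using five-dose testing. Growth was recorded at each dose for each cell line, and a GI50 was derived for each line.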

[2] = tested on: LOX IMVI; experiment: Cytotoxicity against human LOXIMVI cells assessed as cell growth at 50 uM by SRB assay; conditions: read-out: Activity
[3] = Cytotoxicity against human NCI-ADR-RES cells assessed as cell growth at 50 uM by SRB assay; conditions: read-out: Activity
[4] = tested on: CCRF-CEM; experiment: Cytotoxicity against human CCRF-CEM cells by SRB assay
[5] = tested on: A549; experiment: Cytotoxicity against human A549/ATCC cells by SRB assay
[6] = tested on: COLO 205; experiment: Cytotoxicity against human COLO205 cells by SRB assay
[7] = tested on: HCC 2998; experiment: Cytotoxicity against human HCC2998 cells by SRB assay; outline: as §1
[8] = tested on: KM12; experiment: Cytotoxicity against human KM12 cells by SRB assay
Outline: (§2)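 NCI-60 panel screen; 5-dose testing giving GI50 per cell line, plus a single 10 µM one-dose test. Method details not given beyond the NCI screen.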

[9] = tested on: OVCAR-5; experiment: Cytotoxicity against human OVCAR5 cells by SRB assay; outline: as §2
[10] = tested on: UO-31; experiment: Cytotoxicity against human UO31 cells by SRB assay; outline: as §2
[11] = tested on: PC-3; experiment: Cytotoxicity against human PC3 cells by SRB assay; outline: as §2
[12] = tested on: MCF7; experiment: Cytotoxicity against human MCF7 cells by SRB assay; outline: as §2
[13] = tested on: MDA-MB-231; experiment: Cytotoxicity against human MDA-MB-231/ATCC cells by SRB assay; outline: as §2
[14] = tested on: RPMI-8226; experiment: Cytotoxicity against human RPMI8226 cells assessed as cell growth at 0.005 uM by SRB assay; conditions: read-out: Activity
[15] = tested on: HCT-116; experiment: Cytotoxicity against human HCT116 cells assessed as cell growth at 0.005 uM by SRB assay; conditions: read-out: Activity; outline: as §1
[16] = tested on: SW-620; experiment: Cytotoxicity against human SW620 cells assessed as cell growth at 0.005 uM by SRB assay; conditions: read-out: Activity
[17] = tested on: SK-OV-3; experiment: Cytotoxicity against human SKOV3 cells assessed as cell growth at 0.005 uM by SRB assay; conditions: read-out: Activity
[18] = tested on: MCF7; experiment: Cytotoxicity against human MCF7 cells assessed as cell growth at 0.005 uM by SRB assay; conditions: read-out: Activity
[19] = tested on: CCRF-CEM; experiment: Cytotoxicity against human CCRF-CEM cells assessed as cell growth at 0.05 uM by SRB assay; conditions: read-out: Activity
[20] = tested on: HOP-62; experiment: Cytotoxicity against human HOP62 cells assessed as cell growth at 0.05 uM by SRB assay; conditions: read-out: Activity; outline: as §1
[21] = tested on: NCI-H23; experiment: Cytotoxicity against human NCI-H23 cells assessed as cell growth at 0.05 uM by SRB assay; conditions: read-out: Activity
[22] = tested on: NCI-H460; experiment: Cytotoxicity against human NCI-H460 cells assessed as cell growth at 0.05 uM by SRB assay; conditions: read-out: Activity
[23] = tested on: HCT-15; experiment: Cytotoxicity against human HCT15 cells assessed as cell growth at 0.05 uM by SRB assay; conditions: read-out: Activity; outline: as §1
[24] = tested on: SF-295; experiment: Cytotoxicity against human SF295 cells assessed as cell growth at 0.05 uM by SRB assay; conditions: read-out: Activity
[25] = tested on: SK-OV-3; experiment: Cytotoxicity against human SKOV3 cells assessed as cell growth at 0.05 uM by SRB assay; conditions: read-out: Activity
[26] = tested on: PC-3; experiment: Cytotoxicity against human PC3 cells assessed as cell growth at 0.05 uM by SRB assay; conditions: read-out: Activity
[27] = tested on: SR; experiment: Cytotoxicity against human SR cells assessed as cell growth at 0.5 uM by SRB assay; conditions: read-out: Activity
[28] = tested on: COLO 205; experiment: Cytotoxicity against human COLO205 cells assessed as cell growth at 0.5 uM by SRB assay; conditions: read-out: Activity
[29] = tested on: SF-268; experiment: Cytotoxicity against human SF268 cells assessed as cell growth at 0.5 uM by SRB assay; conditions: read-out: Activity
[30] = tested on: SF-539; experiment: Cytotoxicity against human SF539 cells assessed as cell growth at 0.5 uM by SRB assay; conditions: read-out: Activity
[31] = tested on: OVCAR-3; experiment: Cytotoxicity against human OVCAR3 cells assessed as cell growth at 0.5 uM by SRB assay; conditions: read-out: Activity
[32] = tested on: 786-0; experiment: Cytotoxicity against human 786-0 cells assessed as cell growth at 0.5 uM by SRB assay; conditions: read-out: Activity
[33] = tested on: SN12C; experiment: Cytotoxicity against human SN12C cells assessed as cell growth at 0.5 uM by SRB assay; conditions: read-out: Activity
[34] = tested on: DU-145; experiment: Cytotoxicity against human DU145 cells assessed as cell growth at 0.5 uM by SRB assay; conditions: read-out: Activity; outline: as §1
[35] = tested on: MCF7; experiment: Cytotoxicity against human MCF7 cells assessed as cell growth at 0.5 uM by SRB assay; conditions: read-out: Activity
[36] = tested on: HCT-15; experiment: Cytotoxicity against human HCT15 cells assessed as cell growth at 5 uM by SRB assay; conditions: read-out: Activity; outline: as §1
[37] = Cytotoxicity against human NCI-ADR-RES cells assessed as cell growth at 5 uM by SRB assay; conditions: read-out: Activity
[38] = tested on: A498; experiment: Cytotoxicity against human A498 cells assessed as cell growth at 5 uM by SRB assay; conditions: read-out: Activity
[39] = tested on: MCF7; experiment: Cytotoxicity against human MCF7 cells assessed as cell growth at 5 uM by SRB assay; conditions: read-out: Activity
[40] = tested on: HOP-62; experiment: Cytotoxicity against human HOP62 cells assessed as cell growth at 50 uM by SRB assay; conditions: read-out: Activity; outline: as §1
[41] = read-out: LC50 (the source's name)
[42] = read-out: pLC50 (the source's name) (converted)

COc1cc([C@@H]2c3cc4c(cc3[C@@H](NC(=O)CN3CCN(CCCCCCCCCCN5CCN(CC(=O)N[C@@H]6c7cc8c(cc7[C@@H](c7cc(OC)c(O)c(OC)c7)[C@H]7C(=O)OC[C@@H]76)OCO8)CC5)CC3)[C@H]3COC(=O)[C@H]23)OCO4)cc(OC)c1O
growth at 50 µM [1]: -64% | growth at 50 µM [2]: 3% | growth at 50 µM [3]: 23% | GI50 ([4]; read-out: GI50): 0.0809 µM | CC50 [4, 41]: > 50 µM | GI50 ([4]; read-out: pGI50 (converted)): 0.0813 µM | CC50 [4, 42]: > 50.1 µM | GI50 ([5]; read-out: GI50): 0.0172 µM | CC50 [5, 41]: > 50 µM | TGI ([5]; read-out: TGI): 0.883 µM | GI50 ([5]; read-out: pGI50 (converted)): 0.0174 µM | CC50 [5, 42]: > 50.1 µM | TGI ([5]; read-out: pTGI (converted)): 0.891 µM | GI50 ([6]; read-out: GI50): 0.906 µM | CC50 [6, 41]: > 50 µM | TGI ([6]; read-out: TGI): 3.52 µM | GI50 ([6]; read-out: pGI50 (converted)): 0.912 µM | CC50 [6, 42]: > 50.1 µM | TGI ([6]; read-out: pTGI (converted)): 3.55 µM | GI50 ([7]; read-out: GI50): 1.09 µM | CC50 [7, 41]: 20.5 µM | TGI ([7]; read-out: TGI): 8.39 µM | GI50 ([7]; read-out: pGI50 (converted)): 1.1 µM | CC50 [7, 42]: 20.4 µM | TGI ([7]; read-out: pTGI (converted)): 8.32 µM | GI50 ([8]; read-out: GI50): 0.892 µM | CC50 [8, 41]: > 50 µM | TGI ([8]; read-out: TGI): 2.95 µM | GI50 ([8]; read-out: pGI50 (converted)): 0.891 µM | CC50 [8, 42]: > 50.1 µM | TGI ([8]; read-out: pTGI (converted)): 2.95 µM | GI50 ([9]; read-out: GI50): 0.83 µM | CC50 [9, 41]: 19.5 µM | TGI ([9]; read-out: TGI): 5.65 µM | GI50 ([9]; read-out: pGI50 (converted)): 0.832 µM | CC50 [9, 42]: 19.5 µM | TGI ([9]; read-out: pTGI (converted)): 5.62 µM | GI50 ([10]; read-out: GI50): 0.986 µM | CC50 [10, 41]: 13.5 µM | TGI ([10]; read-out: TGI): 3.61 µM | GI50 ([10]; read-out: pGI50 (converted)): 0.977 µM | CC50 [10, 42]: 13.5 µM | TGI ([10]; read-out: pTGI (converted)): 3.63 µM | GI50 ([11]; read-out: GI50): 0.903 µM | CC50 [11, 41]: 47.7 µM | TGI ([11]; read-out: TGI): 8.94 µM | GI50 ([11]; read-out: pGI50 (converted)): 0.912 µM | CC50 [11, 42]: 47.9 µM | TGI ([11]; read-out: pTGI (converted)): 8.91 µM | GI50 ([12]; read-out: GI50): 0.114 µM | CC50 [12, 41]: 37.4 µM | TGI ([12]; read-out: TGI): 8.5 µM | GI50 ([12]; read-out: pGI50 (converted)): 0.115 µM | CC50 [12, 42]: 37.2 µM | TGI ([12]; read-out: pTGI (converted)): 8.51 µM | GI50 ([13]; read-out: GI50): 0.958 µM | CC50 [13, 41]: 18.3 µM | TGI ([13]; read-out: TGI): 2.28 µM | GI50 ([13]; read-out: pGI50 (converted)): 0.955 µM | CC50 [13, 42]: 18.2 µM | TGI ([13]; read-out: pTGI (converted)): 2.29 µM | growth at 0.005 µM [14]: 89% | growth at 0.005 µM [15]: 99% | growth at 0.005 µM [16]: 92% | growth at 0.005 µM [17]: 98% | growth at 0.005 µM [18]: 90% | growth at 0.05 µM [19]: 62% | growth at 0.05 µM [20]: 48% | growth at 0.05 µM [21]: 81% | growth at 0.05 µM [22]: 90% | growth at 0.05 µM [23]: 80% | growth at 0.05 µM [24]: 88% | growth at 0.05 µM [25]: 85% | growth at 0.05 µM [26]: 89% | growth at 0.5 µM [27]: 33% | growth at 0.5 µM [28]: 72% | growth at 0.5 µM [29]: 49% | growth at 0.5 µM [30]: 13% | growth at 0.5 µM [31]: 63% | growth at 0.5 µM [32]: 26% | growth at 0.5 µM [33]: 27% | growth at 0.5 µM [34]: 22% | growth at 0.5 µM [35]: 30% | growth at 5 µM [36]: -69% | growth at 5 µM [37]: 53% | growth at 5 µM [38]: -9% | growth at 5 µM [39]: 18% | growth at 50 µM [40]: -20%
